In brackets after ≈: the same amount, converted by molar mass.
Key:
[1] = system: Human immunodeficiency virus 1; test: Antiviral activity against HIV1 infected in human MT4 cells expressing GFP incubated for 48 to 72 hrs in absence of 50% normal human serum by multiple round viral replication kinetics assay; type: functional
[2] = Stability in FaSSiF at pH 6.5 at 37 °C incubated for 4 hrs
[3] = Stability in SGF at pH 1.8 at 37 °C incubated for 4 hrs
[4] = Solubility in FaSSiF at pH 6.5 at room temperature incubated for 4 hrs; type: physicochemical
[5] = AUC (0 to infinity) in beagle dog at 2 mg/kg, po by LC-MS/MS method; type: ADME, organism-based, Canis lupus familiaris; parameters: dose 2 mg/kg, route oral, time infinity; details: beagle, in vivo
[6] = AUC (0 to infinity) in portal vein of portal vein-cannulated beagle dog at 10 mg/kg, po by LC-MS/MS method; type: ADME, organism-based, Canis lupus familiaris; parameters: dose 10 mg/kg, time infinity, route oral
Summary of the method: (§1)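 Portal vein-cannulated dogs received the prodrugs orally at doses normalized to 10 mg/kg of the parent molecule. Prodrug and parent concentrations were determined in plasma collected from the portal and jugular veins, and AUC was derived for each analyte at each site.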

[7] = AUC (0 to infinity) in jugular vein of portal vein-cannulated beagle dog at 10 mg/kg, po by LC-MS/MS method; type: ADME, organism-based, Canis lupus familiaris; parameters: dose 10 mg/kg, time infinity, route oral; summary of the method: as §1
Canis familiaris [8] = test: AUC (0 to infinity) in beagle dog assessed as (1R,2R,5S)-8'-(3-chloro-4-fluorobenzyl)-6'-hydroxy-2'-((S)-2-hydroxypropyl)-9',10'-dihydro-1'H-spiro[bicyclo[3.1.0]hexane-2,3'-imidazo[5,1-a][2,6]naphthyridine]-1',5',7'(2'H,8'H)-trione level at 10 mg/kg, po by LC-MS/MS method; type: ADME, organism-based, Canis lupus familiaris; parameters: dose 10 mg/kg, time infinity, route oral; details: in vivo
Summary of the method: (§2)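 Oral rising-dose studies were run in beagle dogs with prodrugs, at doses normalized to account for the promoiety so that they give the actual parent dose administered. The read-out was plasma exposure (AUC) of the parent compound.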

[9] = (§3) AUC (0 to infinity) in portal vein of portal vein-cannulated beagle dog assessed as (1R,2R,5S)-8'-(3-chloro-4-fluorobenzyl)-6'-hydroxy-2'-((S)-2-hydroxypropyl)-9',10'-dihydro-1'H-spiro[bicyclo[3.1.0]hexane-2,3'-imidazo[5,1-a][2,6]naphthyridine]-1',5',7'(2'H,8'H)-trione level at 10 mg/kg, po by LC-MS/MS method; type: ADME, organism-based, Canis lupus familiaris; parameters: dose 10 mg/kg, route oral, time infinity; details: in vivo; summary of the method: as §1
Canis familiaris [10] = test: AUC (0 to infinity) in beagle dog assessed as (1R,2R,5S)-8'-(3-chloro-4-fluorobenzyl)-6'-hydroxy-2'-((S)-2-hydroxypropyl)-9',10'-dihydro-1'H-spiro[bicyclo[3.1.0]hexane-2,3'-imidazo[5,1-a][2,6]naphthyridine]-1',5',7'(2'H,8'H)-trione level at 2 mg/kg, po by LC-MS/MS method; type: ADME, organism-based, Canis lupus familiaris; parameters: dose 2 mg/kg, time infinity, route oral; details: in vivo; summary of the method: as §2
[11] = Permeability in LLC-PK1 cells at 1 uM incubated for 3 hrs by LC-MS/MS method; type: ADME, cell-based, Sus scrofa; details: pig, read-out: permeability
[12] = Permeability in MDCK2 cells at 1 uM incubated for 3 hrs by LC-MS/MS method; type: ADME, cell-based, Canis lupus familiaris, MDCK-II; details: dog, MDCK; read-out: permeability
[13] = as §3, with “in jugular” for “in portal”; type: ADME, organism-based, Canis lupus familiaris; parameters: dose 10 mg/kg, route oral, time infinity; details: in vivo; summary of the method: as §1
Canis familiaris [14] = test: AUC (0 to infinity) in beagle dog assessed as c(1R,2S,5R)-8'-(3-chloro-4-fluorobenzyl)-6'-hydroxy-1-(hydroxymethyl)-2'-methyl-9',10'-dihydro-1'H-spiro[bicyclo[3.1.0]hexane-2,3'-imidazo[5,1-a][2,6]naphthyridine]-1',5',7'(2'H,8'H)-trione evel at 2 mg/kg, po by LC-MS/MS method; type: ADME, organism-based, Canis lupus familiaris; parameters: dose 2 mg/kg, route oral, time infinity; details: in vivo; summary of the method: as §2
Canis familiaris [15] = test: AUC (0 to infinity) in beagle dog assessed as (1R,2S,5R)-8'-(3-chloro-4-fluorobenzyl)-6'-hydroxy-1-(hydroxymethyl)-2'-methyl-9',10'-dihydro-1'H-spiro[bicyclo[3.1.0]hexane-2,3'-imidazo[5,1-a][2,6]naphthyridine]-1',5',7'(2'H,8'H)-trione level at 30 mg/kg, po by LC-MS/MS method; type: ADME, organism-based, Canis lupus familiaris; parameters: dose 30 mg/kg, route oral, time infinity; details: in vivo; summary of the method: as §2
[16] = (§4) AUC (0 to infinity) in jugular vein of portal vein-cannulated beagle dog assessed as (1R,2S,5R)-8'-(3-chloro-4-fluorobenzyl)-6'-hydroxy-1-(hydroxymethyl)-2'-methyl-9',10'-dihydro-1'H-spiro[bicyclo[3.1.0]hexane-2,3'-imidazo[5,1-a][2,6]naphthyridine]-1',5',7'(2'H,8'H)-trione level at 10 mg/kg, po by LC-MS/MS method; type: ADME, organism-based, Canis lupus familiaris; parameters: dose 10 mg/kg, time infinity, route oral; details: in vivo; summary of the method: as §1
[17] = as §4, with “portal” for “jugular”; type: ADME, organism-based, Canis lupus familiaris; parameters: dose 10 mg/kg, route oral, time infinity; details: in vivo; summary of the method: as §1
Canis familiaris [18] = test: AUC (0 to infinity) in beagle dog assessed as (1R,2R,5S)-8'-(3-chloro-4-fluorobenzyl)-6'-hydroxy-2'-((S)-2-hydroxypropyl)-9',10'-dihydro-1'H-spiro[bicyclo[3.1.0]hexane-2,3'-imidazo[5,1-a][2,6]naphthyridine]-1',5',7'(2'H,8'H)-trione level at 100 mg/kg, po by LC-MS/MS method; type: ADME, organism-based, Canis lupus familiaris; parameters: dose 100 mg/kg, time infinity, route oral; details: in vivo; summary of the method: as §2

Row | Compound | remaining at 4 h [2] [%] | remaining at 4 h [3] [%] | solubility at 4 h [4] [mg/mL] | AUC(0-inf) [5] [µM·h] | AUC(0-inf) [6] [µM·h] | AUC(0-inf) [7] [µM·h] | AUC (Canis familiaris [8]) [µM·h] | AUC [9] [µM·h] | AUC (Canis familiaris [10]) [µM·h] | Papp at 3 h, 1 µM [11] [nm/s] | Papp at 3 h, 1 µM [12] [nm/s] | AUC [13] [µM·h] | AUC (Canis familiaris [14]) [µM·h] | AUC (Canis familiaris [15]) [µM·h] | AUC [16] [µM·h] | AUC [17] [µM·h] | AUC (Canis familiaris [18]) [µM·h] | IP [1] [nM]
1 | C[C@@H](CN1C(=O)c2c3c(c(O)c(=O)n2[C@@]12CC[C@H]1C[C@H]12)C(=O)N(Cc1ccc(F)c(Cl)c1)CC3)OC(=O)[C@@H](N)CCCCN | 90 | 90 | > 2 | 6.8 |  |  |  |  |  |  |  |  |  |  |  |  |  | 40
2 | CC(C)OC(=O)OCOc1c2c(c3n(c1=O)[C@@]1(CC[C@H]4C[C@H]41)N(C[C@H](C)O)C3=O)CCN(Cc1ccc(F)c(Cl)c1)C2=O | > 98 | > 98 | 0.25 (≈ 404 µM) |  | 1.12 | 0.034 | 128 | 23.9 | 23 | 267 | 235 | 33.9 |  |  |  |  |  | 178

Now from value to compound, other results behind:

Row | remaining at 4 h [2] [%] | remaining at 4 h [3] [%] | solubility at 4 h [4] [mg/mL] | AUC(0-inf) [5] [µM·h] | AUC(0-inf) [6] [µM·h] | AUC(0-inf) [7] [µM·h] | AUC (Canis familiaris [8]) [µM·h] | AUC [9] [µM·h] | AUC (Canis familiaris [10]) [µM·h] | Papp at 3 h, 1 µM [11] [nm/s] | Papp at 3 h, 1 µM [12] [nm/s] | AUC [13] [µM·h] | AUC (Canis familiaris [14]) [µM·h] | AUC (Canis familiaris [15]) [µM·h] | AUC [16] [µM·h] | AUC [17] [µM·h] | AUC (Canis familiaris [18]) [µM·h] | Compound | IP [1] [nM]
3 | > 98 | > 98 | 2.3 (≈ 3950 µM) | 6.8 |  |  |  |  |  |  |  |  |  |  |  |  |  | C[C@@H](CN1C(=O)c2c3c(c(O)c(=O)n2[C@@]12CC[C@H]1C[C@H]12)C(=O)N(Cc1ccc(F)c(Cl)c1)CC3)OP(=O)(O)O | 1580
4 | > 98 | > 98 | 0.5 (≈ 828 µM) |  | 2.55 | 0.037 |  |  |  | 265 | 197 |  | 5 | 284 | 30.4 | 27.3 |  | CC(C)OC(=O)OCOc1c2c(c3n(c1=O)[C@]1(CC[C@@H]4C[C@@]41CO)N(C)C3=O)CCN(Cc1ccc(F)c(Cl)c1)C2=O | 16
5 | > 98 | > 98 | > 2 |  |  |  |  |  |  |  |  |  |  |  |  |  | 570 | CC(C)OC(=O)OCOc1c2c(c3n(c1=O)[C@@]1(CC[C@H]4C[C@H]41)N(C[C@H](C)OP(=O)(O)O)C3=O)CCN(Cc1ccc(F)c(Cl)c1)C2=O | >4200
